Each block holds one molecule with its values, some of them ahead of it. Peptide text beside a SMILES is read from it. * marks the point of attachment. Cbz = O=C(OCc1ccccc1)*; Bn = c1ccc(C*)cc1
Experiments:
[1] = system: Rattus norvegicus; assay: Antiovulatory activity in sc dosed CD rat assessed as blockade of ovulation administered as six doses at 1200, 1230, 1300, 1350, 1400 and 1450 hrs during proestrus stage measured during estrus stage by dissecting microscopic analysis; assay type: functional
Procedure, shortened: (§1)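 Cycling Charles River CD rats were given six subcutaneous injections of analogue in 0.1 mL propylene glycol on the afternoon of proestrus, and controls received vehicle alone. Rats were killed the next morning (estrus). Ovulating animals were scored and ova in the oviducts were counted under a dissecting microscope.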

[2] = system: Rattus norvegicus; assay: Antiovulatory activity in CD rat assessed as blockade of ovulation at 3 mg, sc administered as six doses at 1200, 1230, 1300, 1350, 1400 and 1450 hrs during proestrus stage measured during estrus stage by dissecting microscopic analysis; assay type: functional; procedure, shortened: as §1
[3] = molecular target: T1, Gonadotropin-releasing hormone receptor (Rattus norvegicus) (UniProt P30969); assay: In vitro antagonist activity at GNRHR in CD rat anterior pituitary gland assessed as inhibition of LH-RH-stimulated LH release at compound to LH-RH molar ratio of 200 after 4 hrs by radioimmunoassay; settings: concentration not given here
T1 sequence (whole entry): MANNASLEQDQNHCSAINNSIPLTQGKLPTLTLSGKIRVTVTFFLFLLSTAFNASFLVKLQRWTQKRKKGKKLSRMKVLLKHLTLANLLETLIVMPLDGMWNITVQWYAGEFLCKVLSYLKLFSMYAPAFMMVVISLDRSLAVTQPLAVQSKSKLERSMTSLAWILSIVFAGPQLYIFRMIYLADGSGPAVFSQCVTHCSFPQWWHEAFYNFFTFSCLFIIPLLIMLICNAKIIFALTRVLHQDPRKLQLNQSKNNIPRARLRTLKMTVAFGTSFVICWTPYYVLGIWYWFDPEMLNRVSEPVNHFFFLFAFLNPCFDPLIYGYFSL
Procedure, shortened: (§2)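 Anterior pituitaries from diestrus CD rats (200-250 g) were dissociated enzymatically (collagenase, hyaluronidase, then Viokase). Cells were cultured 4 days at 1.67 × 10^5 cells/mL in DME with 10% horse serum and 2.5% fetal calf serum, then washed serum-free. Duplicate cultures received LH-RH (2-5 × 10^-10 M) with a single analogue concentration in serum-free DME for 4 h at 37 °C. LH in the medium was measured by RIA and reported as % inhibition of LH-RH-stimulated release.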

[4] = molecular target: T1, Gonadotropin-releasing hormone receptor (Rattus norvegicus); assay: In vitro antagonist activity at GNRHR in CD rat anterior pituitary gland assessed as ratio of molar concentration of compound to LH-RH for inhibition of LH-RH-stimulated LH release after 4 hrs by radioimmunoassay
Procedure, shortened: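 Monolayers were cultured 4 days from dissociated anterior pituitary cells of diestrus CD rats. They were exposed in duplicate to LH-RH (2-5 × 10^-10 M) plus multiple analogue concentrations in serum-free DME for 4 h at 37 °C. LH in the medium was measured by radioimmunoassay. The ED50 molar ratio is the analogue:LH-RH molar ratio giving 50% inhibition of LH-RH-stimulated LH release.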

[5] = molecular target: T1, Gonadotropin-releasing hormone receptor (Rattus norvegicus); assay: In vitro antagonist activity at GNRHR in CD rat anterior pituitary gland assessed as inhibition of LH-RH-stimulated LH release at compound to LH-RH molar ratio of 10 after 4 hrs by radioimmunoassay; settings: concentration not given here; procedure, shortened: as §2
[6] = molecular target: T1, Gonadotropin-releasing hormone receptor (Rattus norvegicus); assay: In vitro antagonist activity at GNRHR in CD rat anterior pituitary gland assessed as inhibition of LH-RH-stimulated LH release at compound to LH-RH molar ratio of 2800 after 4 hrs by radioimmunoassay; settings: concentration not given here; procedure, shortened: as §2
[7] = system: Rattus norvegicus; assay: Antiovulatory activity in CD rat assessed as blockade of ovulation at 1 mg, sc administered as six doses at 1200, 1230, 1300, 1350, 1400 and 1450 hrs during proestrus stage measured during estrus stage by dissecting microscopic analysis; assay type: functional; procedure, shortened: as §1
[8] = molecular target: T1, Gonadotropin-releasing hormone receptor (Rattus norvegicus); assay: In vitro antagonist activity at GNRHR in CD rat anterior pituitary gland assessed as inhibition of LH-RH-stimulated LH release at compound to LH-RH molar ratio of 57 after 4 hrs by radioimmunoassay; settings: concentration not given here; procedure, shortened: as §2
[9] = molecular target: T1, Gonadotropin-releasing hormone receptor (Rattus norvegicus); assay: In vitro antagonist activity at GNRHR in CD rat anterior pituitary gland assessed as inhibition of LH-RH-stimulated LH release at compound to LH-RH molar ratio of 28 after 4 hrs by radioimmunoassay; settings: concentration not given here; procedure, shortened: as §2
[10] = molecular target: T1, Gonadotropin-releasing hormone receptor (Rattus norvegicus); assay: In vitro antagonist activity at GNRHR in CD rat anterior pituitary gland assessed as inhibition of LH-RH-stimulated LH release at compound to LH-RH molar ratio of 2000 after 4 hrs by radioimmunoassay; settings: concentration not given here; procedure, shortened: as §2
[11] = system: Rattus norvegicus; assay: Antiovulatory activity in CD rat assessed as blockade of ovulation at 5 mg, sc administered as six doses at 1200, 1230, 1300, 1350, 1400 and 1450 hrs during proestrus stage measured during estrus stage by dissecting microscopic analysis; assay type: functional; procedure, shortened: as §1
[12] = molecular target: T1, Gonadotropin-releasing hormone receptor (Rattus norvegicus); assay: In vitro antagonist activity at GNRHR in CD rat anterior pituitary gland assessed as inhibition of LH-RH-stimulated LH release at compound to LH-RH molar ratio of 4000 after 4 hrs by radioimmunoassay; settings: concentration not given here; procedure, shortened: as §2
[13] = Solubility of the compound in water; assay type: physicochemical
[14] = system: Rattus norvegicus; assay: Antiovulatory activity in CD rat assessed as blockade of ovulation at 0.1 mg, sc administered as six doses at 1200, 1230, 1300, 1350, 1400 and 1450 hrs during proestrus stage measured during estrus stage by dissecting microscopic analysis; assay type: functional; settings: in the assay text read “at 1 mg” for “at 0.1 mg”; procedure, shortened: as §1
[15] = molecular target: T1, Gonadotropin-releasing hormone receptor (Rattus norvegicus); assay: In vitro antagonist activity at GNRHR in CD rat anterior pituitary gland assessed as inhibition of LH-RH-stimulated LH release at compound to LH-RH molar ratio of 20 after 4 hrs by radioimmunoassay; settings: concentration not given here; procedure, shortened: as §2
[16] = system: Rattus norvegicus; assay: Antiovulatory activity in CD rat assessed as blockade of ovulation at 0.3 mg, sc administered as six doses at 1200, 1230, 1300, 1350, 1400 and 1450 hrs during proestrus stage measured during estrus stage by dissecting microscopic analysis; assay type: functional; procedure, shortened: as §1

inhibition [3]: 74%
SMILES: CC(=O)O.CCNC(=O)[C@@H]1CCCN1C(=O)[C@H](CCCNC(=N)N)NC(=O)[C@H](CC(C)C)NC(=O)[C@H]1CCCN1C(=O)[C@H](Cc1ccc(O)cc1)NC(=O)[C@H](CO)NC(=O)[C@H](Cc1c[nH]c2ccccc12)NC(=O)[C@H](CCC(N)=O)NC(=O)OCc1ccccc1
ED50 [1]: 1 mg
inhibition (INH) [2]: 100%

ED50 [4]: 1.5 molar ratio
inhibition [5]: 90%
SMILES: CC(C)C[C@H](NC(=O)[C@@H](Cc1ccccc1)NC(=O)[C@H](Cc1ccc(O)cc1)NC(=O)[C@H](CO)NC(=O)[C@H](Cc1c[nH]c2ccccc12)NC(=O)[C@H](COCc1ccccc1)NC(=O)OCc1ccccc1)C(=O)N[C@@H](CCCNC(=N)N)C(=O)N1CCC[C@H]1C(=O)NCC(N)=O.Cl
ED50 [1]: >3 mg
inhibition (INH) [2]: 40%

ED50 [4]: 100 molar ratio
inhibition [6]: 100%
SMILES: CC(C)C[C@H](NC(=O)CNC(=O)[C@H](Cc1ccc(O)cc1)NC(=O)[C@H](CO)NC(=O)[C@H](Cc1c[nH]c2ccccc12)NC(=O)[C@H](COCc1ccccc1)NC(=O)OCc1ccccc1)C(=O)N[C@@H](CCCNC(=N)N)C(=O)N1CCC[C@H]1C(=O)NCC(N)=O.Cl (Cbz-S(Bn)WSYGLRPG-NH2)
inhibition (INH) [2]: 20%

ED50 [4]: 19 molar ratio
inhibition [8]: 91%
SMILES: CCNC(=O)[C@@H]1CCCN1C(=O)[C@H](CCCNC(=N)N)NC(=O)[C@H](CC(C)C)NC(=O)[C@@H](Cc1ccccc1)NC(=O)[C@H](Cc1ccc(O)cc1)NC(=O)[C@H](CO)NC(=O)[C@H](Cc1c[nH]c2ccccc12)NC(=O)[C@H](COCc1ccccc1)NC(=O)OC(C)(C)C.Cl
ED50 [1]: >10 mg
inhibition (INH) [7]: 0%

inhibition [9]: 77%
SMILES: CC(=O)O.CCNC(=O)[C@@H]1CCCN1C(=O)[C@H](CCCNC(=N)N)NC(=O)[C@H](CC(C)C)NC(=O)[C@@H](CCC(N)=O)NC(=O)[C@H](Cc1ccc(O)cc1)NC(=O)[C@H](CO)NC(=O)[C@H](Cc1c[nH]c2ccccc12)NC(=O)[C@H](CCC(N)=O)NC(=O)OCc1ccccc1
ED50 [1]: >1 mg
inhibition (INH) [7]: 20%

inhibition [3]: 85%
SMILES: CCNC(=O)[C@@H]1CCCN1C(=O)[C@H](CCCNC(=N)N)NC(=O)[C@H](CC(C)C)NC(=O)[C@@H](CCSC)NC(=O)[C@H](Cc1ccc(O)cc1)NC(=O)[C@H](CO)NC(=O)[C@H](Cc1c[nH]c2ccccc12)NC(=O)[C@H](CCC(N)=O)NC(=O)OCc1ccccc1.Cl
ED50 [1]: 3 mg
inhibition (INH) [2]: 60%

ED50 [4]: 300 molar ratio
inhibition [10]: 100%
SMILES: CC(=O)O.CCNC(=O)[C@@H]1CCCN1C(=O)[C@H](CCCNC(=N)N)NC(=O)[C@H](CC(C)C)NC(=O)[C@@H](CC(N)=O)NC(=O)[C@H](Cc1ccc(O)cc1)NC(=O)[C@H](CO)NC(=O)[C@H](Cc1c[nH]c2ccccc12)NC(=O)[C@H](CCC(N)=O)NC(=O)OCc1ccccc1
ED50 [1]: >1 mg
inhibition (INH) [7]: 20%

SMILES: CC(=O)O.CCNC(=O)[C@@H]1CCCN1C(=O)[C@H](CCCNC(=N)N)NC(=O)[C@H](CC(C)C)NC(=O)[C@@H](Cc1ccccc1)NC(=O)[C@H](Cc1ccc(O)cc1)NC(=O)[C@H](CO)NC(=O)[C@H](Cc1c[nH]c2ccccc12)NC(=O)[C@H](CCC(N)=O)NC(=O)OCc1ccccc1
inhibition (INH) [11]: 0%
ED50 [1]: >5 mg

inhibition [12]: 17%
SMILES: CC(C)C[C@H](NC(=O)CNC(=O)[C@H](Cc1ccc(O)cc1)NC(=O)[C@H](CO)NC(=O)[C@H](Cc1c[nH]c2ccccc12)NC(=O)[C@H](Cc1cnc[nH]1)NC(=O)OCc1ccccc1)C(=O)N[C@@H](CCCNC(=N)N)C(=O)N1CCC[C@H]1C(=O)NCC(=O)O (HELM PEPTIDE1{[O=C(OCc1ccccc1)[*:2]].H.W.S.Y.G.L.R.P.G}$$$$V2.0)

inhibition [12]: 10%
SMILES: CC(C)C[C@H](NC(=O)CNC(=O)[C@H](Cc1ccc(O)cc1)NC(=O)[C@H](CO)NC(=O)[C@H](Cc1c[nH]c2ccccc12)NC(=O)[C@H](Cc1cnc[nH]1)NC(=O)OCc1ccccc1)C(=O)N[C@@H](CCCNC(=N)N)C(=O)N1CCC[C@H]1C(=O)O (HELM PEPTIDE1{[O=C(OCc1ccccc1)[*:2]].H.W.S.Y.G.L.R.P}$$$$V2.0)

ED50 [4]: 1.3 molar ratio
inhibition [5]: 93%
SMILES: CCNC(=O)[C@@H]1CCCN1C(=O)[C@H](CCCNC(=N)N)NC(=O)[C@H](CC(C)C)NC(=O)[C@@H](Cc1ccccc1)NC(=O)[C@H](Cc1ccc(O)cc1)NC(=O)[C@H](CO)NC(=O)[C@H](Cc1c[nH]c2ccccc12)NC(=O)[C@H](COCc1ccccc1)NC(=O)OCc1ccccc1.Cl
inhibition (INH) [11]: 80%
ED50 [1]: 2.5 mg

inhibition [12]: 33%
SMILES: CC(C)C[C@H](NC(=O)CNC(=O)[C@H](Cc1ccc(O)cc1)NC(=O)[C@H](CO)NC(=O)[C@H](Cc1c[nH]c2ccccc12)NC(=O)[C@H](CCC(N)=O)NC(=O)OCc1ccccc1)C(=O)N[C@@H](CCCNC(=N)N)C(=O)N1CCC[C@H]1C(=O)NCC(N)=O.Cl (HELM PEPTIDE1{[O=C(OCc1ccccc1)[*:2]].Q.W.S.Y.G.L.R.P.G.[am]}$$$$V2.0)
ED50 [1]: >1 mg

solubility [13]: 1000 µg/mL
SMILES: CC(C)C[C@H](NC(=O)[C@@H](Cc1c[nH]c2ccccc12)NC(=O)[C@H](Cc1ccc(O)cc1)NC(=O)[C@H](CO)NC(=O)[C@H](Cc1c[nH]c2ccccc12)NC(=O)[C@H](COCc1ccccc1)NC(=O)OC(C)(C)C)C(=O)N[C@@H](CCCNC(=N)N)C(=O)N1CCC[C@H]1C(=O)NCC(N)=O.Cl
ED50 [1]: 0.05 mg
inhibition (INH) [14]: 100%

ED50 [4]: 1.5 molar ratio
inhibition [15]: 100%
SMILES: CCNC(=O)[C@@H]1CCCN1C(=O)[C@H](CCCNC(=N)N)NC(=O)[C@H](CC(C)C)NC(=O)[C@@H](Cc1c[nH]c2ccccc12)NC(=O)[C@H](Cc1ccc(O)cc1)NC(=O)[C@H](CO)NC(=O)[C@H](Cc1c[nH]c2ccccc12)NC(=O)[C@@H](NC(=O)OCc1ccccc1)[C@@H](C)CC.Cl
inhibition (INH) [11]: 0%
ED50 [1]: >5 mg

SMILES: CC(=O)O.CCNC(=O)[C@@H]1CCCN1C(=O)[C@H](CCCNC(=N)N)NC(=O)[C@H](CC(C)C)NC(=O)[C@H](NC(=O)[C@H](Cc1ccc(O)cc1)NC(=O)[C@H](CO)NC(=O)[C@H](Cc1c[nH]c2ccccc12)NC(=O)[C@H](CCC(N)=O)NC(=O)OCc1ccccc1)[C@@H](O)c1ccccc1
ED50 [1]: 0.1 mg
inhibition (INH) [16]: 100%

ED50 [4]: 22.3 molar ratio
inhibition [9]: 60%
SMILES: CCNC(=O)[C@@H]1CCCN1C(=O)[C@H](CCCNC(=N)N)NC(=O)[C@H](CC(C)C)NC(=O)[C@@H](CC(C)C)NC(=O)[C@H](Cc1ccc(O)cc1)NC(=O)[C@H](CO)NC(=O)[C@H](Cc1c[nH]c2ccccc12)NC(=O)[C@H](CCC(N)=O)NC(=O)OCc1ccccc1.Cl
ED50 [1]: >1 mg
inhibition (INH) [7]: 20%
